According to PubChem BioAssay:
Records with an inconclusive call do not appear. The source made the active and inactive calls.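 How the source made its calls, unless noted: active means growth inhibition above 25% in both replicates, a cutoff set 3 SD above the mean; inconclusive means above 25% in only one replicate; inactive means the rest.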

Assays:
[1] = OD615 S. cerevisiae growth inhibition, permissive medium, pilot counter-assay, permissive growth control for S. cerevisiae lifespan shortening project (AID 705); settings: OD615, 24 h, at 10 µM, active compounds read high
In short: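 System: S. cerevisiae with engineered DeaD lifespan system. Medium: SC raffinose/galactose permissive medium. Doses: single compound dose of 10 µM, 0.25% DMSO final. Schedule: 24 h exposure, 30 °C. Measured by: OD615 turbidity read. Read-out: growth inhibition.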

[2] = Restrictive medium S. cerevisiae growth inhibition, OD615, pilot screen of yeast lifespan reduction project, restrictive growth control (AID 706;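 active means growth inhibition above a set limit, 3 SD over mean compound inhibition, in both replicates, cut at about 43% in these data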;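 further: modified DeaD lifespan yeast strain shifted to restrictive glucose medium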); settings: OD615, 48 h, at 10 µM, active compounds read high
In short: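 Assay system – genetically modified Saccharomyces cerevisiae, DeaD replicative lifespan assay strain · Medium – CSMM-D glucose medium · Doses – 10 µM compound, 0.25% DMSO · Times – 4 h pre-incubation, 48 h exposure at 30 °C · Signal – optical density at 615 nm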

[3] = viability gain of MRP-1-high H69AR cells under doxorubicin, pilot screen, MRP-1 activator project, CellTiter-Glo, duplicate (AID 807;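 active means viability increase at or above a cutoff of the median across tested compounds plus 3 SD, cut at about 8.5% in these data, passing the limit was not always enough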;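 further: compound pretreatment 18-22 h then 72 h combined with doxorubicin; 0% = doxorubicin alone and 100% = vehicle without doxorubicin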); settings: H69AR viability with doxorubicin, CellTiter-Glo luminescence; at 10 µM; active compounds read high
[4] = growth suppression of beta-catenin knockout HCT116, pilot screen, human colon tumor cells (AID 823;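 active means cell viability at or below a set limit in both duplicate runs, the limit being the all-compound median minus 4 SD, cut at about 23% in these data, passing the limit was not always enough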;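 further: 0% = wells killed by 20 µM Hyamine and 100% = untreated DMSO cell wells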); settings: CellTiter-Glo, 60 h, at 10 µM, active compounds read low
[5] = growth suppression of PTEN-deleted HCT116, pilot screen, cell-based, HCT116 clonal line, CellTiter-Glo (AID 824;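 active means viability at or below 27.92% in each of two runs, the all-compound median minus 4 SD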;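 further: 0% = 20 µM Hyamine control and 100% = vehicle cell control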); settings: 60 h, at 10 µM, active compounds read low
[6] = inhibitors of the yeast RAM network, pilot screen, dse1pr::URA3 reporter, 5-FOA selection (AID 869;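 active means inhibition over a set limit, the all-compound mean plus 3 SD, in both replicate runs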;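 further: 0% = DMSO wells with no growth and 100% = 10 µM 1-NA-PP1 with full growth; RAM network block rescues cells from 5-FOA so hits raise OD615 growth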); settings: S. cerevisiae dse1pr::URA3 5-FOA growth, OD615, 2 d; at 10 µM; active compounds read high; strain carries analog-sensitive mutant Cbk1 kinase
[7] = RAM signaling pathway blockade in yeast – S. cerevisiae, Pdr1DBD-CYC8 efflux-inhibited sensitized strain, primary screen (AID 1298;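 active means RAM network inhibition above 8.4% in each of two replicates, 3 SD over the compound average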;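 further: 0% = DMSO untreated cells without growth and 100% = 10 µM 1-NA-PP1 full growth; higher means more yeast growth rescued from 5-FOA killing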); settings: S. cerevisiae cbk1-as DSE1-URA3 strain, 5-FOA growth OD615, 2 d; at 50 µM; active compounds read high

CCC(C)Sc1nc2c(cnn2-c2ccc(C)cc2)c(=O)[nH]1 (stereo unspecified)
inactive: growth inhibition [1] -13% | growth inhibition [2] -3.34% | viability increase [3] -3.06% | viability [4] 93.9% | viability [5] 88.9% | inhibition [6] 4.24% | RAM network inhibition [7] 0.41%

Cc1ccc(NC(=O)CNS(=O)(=O)c2cccs2)cc1F
inactive: growth inhibition [1] -5.56% | growth inhibition [2] -17.9% | viability increase [3] 1.44% | viability [4] 100% | viability [5] 97.7% | inhibition [6] 0.01% | RAM network inhibition [7] -0.53%

O=C(Cn1c(-c2cncs2)nc2ccccc21)NCCc1ccccc1
inactive: growth inhibition [1] -6.77% | growth inhibition [2] -8.58% | viability increase [3] -2.77% | viability [4] 99.6% | viability [5] 92.7% | inhibition [6] 1.25% | RAM network inhibition [7] 4.43%

COc1cccc(-n2c(Cc3cc(=O)[nH]c(=O)[nH]3)nnc2SC(C)C)c1
inactive: growth inhibition [1] -12.3% | growth inhibition [2] 8.2% | viability increase [3] -0.34% | viability [4] 103% | viability [5] 100% | inhibition [6] 1.71% | RAM network inhibition [7] 3.35%

CC(OC(=O)c1cc[n+]([O-])cc1)C(=O)Nc1ccc(Cl)cn1 (stereo unspecified)
inactive: growth inhibition [1] 0.77% | growth inhibition [2] 0.53% | viability increase [3] -1.44% | viability [4] 102% | viability [5] 98.3% | inhibition [6] 1.23% | RAM network inhibition [7] 1.61%

N#CCn1nnc(-c2ccc3c(c2)OCO3)n1
inactive: growth inhibition [1] -5.24% | growth inhibition [2] 3.03% | viability increase [3] 3.41% | viability [4] 98.5% | viability [5] 103% | inhibition [6] 0.46% | RAM network inhibition [7] 0.16%

CCOC(=O)c1cnc2c(Cl)cc(Cl)cc2c1NCCOCCO
inactive: growth inhibition [1] 1.23% | growth inhibition [2] -11.6% | viability increase [3] -5.62% | viability [4] 81.8% | viability [5] 74.4% | inhibition [6] -0.09% | RAM network inhibition [7] 2.56%

Fc1ccc(CN2CCCCCCC2)cc1F
inactive: growth inhibition [1] -3.83% | growth inhibition [2] -9.1% | viability increase [3] -3.13% | viability [4] 92.2% | viability [5] 95.7% | inhibition [6] -0.325% | RAM network inhibition [7] 0.52%

O=C(Cn1nc(Cc2cccnc2)c2ccccc2c1=O)NCCCN1CCCC1=O
inactive: growth inhibition [1] 3.02% | growth inhibition [2] -5.47% | viability increase [3] -0.8% | viability [4] 103% | viability [5] 97.3% | inhibition [6] 0.75% | RAM network inhibition [7] 0.25%

CCOC(=O)Cn1c(=O)oc2cc(S(=O)(=O)Nc3ccc(N(CC)CC)cc3C)ccc21
inactive: growth inhibition [1] -11.3% | growth inhibition [2] -8.05% | viability increase [3] 0.16% | viability [4] 85.6% | viability [5] 86.6% | inhibition [6] 1.81% | RAM network inhibition [7] 9.51%

CCCCOc1ccc(-c2nc(-c3cccnc3)no2)cc1
inactive: growth inhibition [1] -3.21% | growth inhibition [2] 4.81% | viability increase [3] 4.19% | viability [4] 68.4% | viability [5] 82.9% | inhibition [6] 0.07% | RAM network inhibition [7] 2.29%

COc1ccc(C2C(C(=O)N3CCN(c4ccccc4)CC3)c3ccccc3C(=O)N2C)cc1OC (stereo unspecified)
inactive: growth inhibition [1] -8.36% | growth inhibition [2] -14.2% | viability increase [3] -1.19% | viability [4] 97.1% | viability [5] 99.3% | inhibition [6] 1.28% | RAM network inhibition [7] 0.53%

COc1ccc(NC(=O)NCCN2CCN(c3cccc(Cl)c3)CC2)cc1
inactive: growth inhibition [1] 1.49% | growth inhibition [2] -5.71% | viability increase [3] -1.77% | viability [4] 76.9% | viability [5] 71.9% | inhibition [6] 0.88% | RAM network inhibition [7] 3.82%

CCOC(=O)COn1c(=O)c(=O)n(O)c2ccccc21
inactive: growth inhibition [1] -14.5% | growth inhibition [2] -14.8% | viability increase [3] -4.99% | viability [4] 87.2% | viability [5] 87.1% | inhibition [6] 1.54% | RAM network inhibition [7] 1.4%

O=C(CSc1ccc2nnc(-c3cccnc3)n2n1)N1CCc2ccccc21
inactive: growth inhibition [1] -5.28% | growth inhibition [2] 4.37% | viability increase [3] -3.19% | viability [4] 103% | viability [5] 94.1% | inhibition [6] 0.845% | RAM network inhibition [7] 4.57%

COc1cc(OC)c(NC2c3ccccc3C(=O)N2c2cc(C)ccn2)cc1Cl (stereo unspecified)
inactive: growth inhibition [1] -11.7% | growth inhibition [2] -3.74% | viability increase [3] 0.48% | viability [4] 92.9% | viability [5] 84.2% | inhibition [6] 0% | RAM network inhibition [7] 6.68%

O=C(NCCN1CCOCC1)c1ccc2c(c1)N(Cc1ccccc1)CCS2
inactive: growth inhibition [1] -1.33% | growth inhibition [2] -3.97% | viability increase [3] -2.25% | viability [4] 93.2% | viability [5] 94.5% | inhibition [6] 1.02% | RAM network inhibition [7] 6.44%

COc1ccc(OC)c(-c2nc(C(N)=O)c3[nH]c(=O)n(-c4ccc(F)cc4)c3n2)c1
inactive: growth inhibition [1] -0.485% | growth inhibition [2] -10.4% | viability increase [3] -2.73% | viability [4] 95.4% | viability [5] 103% | inhibition [6] 2.46% | RAM network inhibition [7] 0.16%

CCOC(=O)c1ccc2[nH]c(C)cc(=O)c2c1
inactive: growth inhibition [1] -1.86% | growth inhibition [2] 1.21% | viability increase [3] -0.4% | viability [4] 98% | viability [5] 98% | inhibition [6] 1.35% | RAM network inhibition [7] 9.46%

O=C1C(=O)N(CCCn2ccnc2)C(c2cccnc2)/C1=C(/O)c1ccc(Cl)cc1 (stereo unspecified)
inactive: growth inhibition [1] -11.6% | growth inhibition [2] -4.88% | viability increase [3] -0.32% | viability [4] 97.2% | viability [5] 98.6% | inhibition [6] 0.905% | RAM network inhibition [7] 1.1%

CCSCCOC(=O)C1=C(C)NC(=O)NC1c1cccc(OC)c1OC (stereo unspecified)
inactive: growth inhibition [1] -15% | growth inhibition [2] -9.84% | viability increase [3] -1.39% | viability [4] 96.8% | viability [5] 96.9% | inhibition [6] 0.96% | RAM network inhibition [7] 0.63%

O=C(Cn1cc2c(n1)CCCC2)NCCCN1CCN(C2CCCCC2)CC1
inactive: growth inhibition [1] -3.58% | growth inhibition [2] 9.3% | viability increase [3] -0.74% | viability [4] 101% | viability [5] 93.1% | inhibition [6] 1.92% | RAM network inhibition [7] 0.77%

CSc1ccc(C2NC(=O)c3c(sc4c3CCN(C)C4)N2)cc1 (stereo unspecified)
inactive: growth inhibition [1] -13.2% | growth inhibition [2] -0.305% | viability increase [3] -2.7% | viability [4] 78.2% | viability [5] 92.5% | inhibition [6] -0.285% | RAM network inhibition [7] 4.99%

Cc1ccc2oc(=O)c3cnn(CC(=O)Nc4ccccc4N4CCN(C)CC4)c3c2c1
inactive: growth inhibition [1] 0.52% | growth inhibition [2] -25.3% | viability increase [3] -6.16% | inhibition [6] -0.415% | RAM network inhibition [7] -0.65%
active: viability [4] 8.9% | viability [5] 6.03%

CCOC(=O)CSc1nnc(CSc2nc(N)c3c(C)c(C)sc3n2)n1-c1ccccc1
inactive: growth inhibition [1] 14.1% | viability increase [3] -2.13% | viability [4] 94.8% | viability [5] 96.2% | inhibition [6] 0.985% | RAM network inhibition [7] 5.21%
active: growth inhibition [2] 53.5%

COc1ccccc1C(=O)NC(CCSC)C(=O)NCC(c1ccco1)N(C)C (stereo unspecified)
inactive: growth inhibition [1] -10.1% | growth inhibition [2] -0.55% | viability increase [3] -2.48% | viability [4] 87.2% | viability [5] 89.5% | inhibition [6] 1.89% | RAM network inhibition [7] 1.92%

COc1ccccc1C1N(c2cc(Cl)ccc2OC)C(=O)C2CCCN21 (stereo unspecified)
inactive: growth inhibition [1] 8.71% | growth inhibition [2] 3.69% | viability increase [3] -2.83% | viability [4] 98.7% | viability [5] 96.3% | inhibition [6] 0.445% | RAM network inhibition [7] 2.33%

O=c1nc2s/c(=C\c3ccco3)c(=O)n2nc1Cc1ccccc1
inactive: growth inhibition [1] -15.4% | growth inhibition [2] -3.2% | viability increase [3] -2.41% | viability [4] 97.7% | viability [5] 94.8% | inhibition [6] 2.04% | RAM network inhibition [7] 4.31%

CCCC(=O)NCCc1nc2ccccc2n1CCC
inactive: growth inhibition [1] -7.3% | growth inhibition [2] 2.73% | viability increase [3] 0.5% | viability [4] 102% | viability [5] 101% | inhibition [6] 2.72% | RAM network inhibition [7] -1.16%

N#CCC(=O)Nc1ccccc1C(=O)O
inactive: growth inhibition [1] -4.9% | growth inhibition [2] 0.025% | viability increase [3] -2.8% | viability [4] 94.8% | viability [5] 97% | inhibition [6] 0.695% | RAM network inhibition [7] -0.92%

Clc1ccc(-c2noc(COc3ccccc3)n2)cc1
inactive: growth inhibition [1] -3.93% | growth inhibition [2] 14.3% | viability increase [3] 2.15% | viability [4] 101% | viability [5] 95.6% | inhibition [6] 0.745% | RAM network inhibition [7] 9.14%

Cc1n[nH]c(C)c1S(=O)(=O)N(CC(=O)N1CCc2ccccc21)c1ccc(C(C)C)cc1
inactive: growth inhibition [1] -9.99% | growth inhibition [2] 9.17% | viability increase [3] -7.59% | viability [4] 89.6% | viability [5] 83.3% | inhibition [6] 1.94% | RAM network inhibition [7] 8.57%

COc1ccc2c(c1)OC1(C)CC2C(C(=O)c2ccccc2OC)C(=O)N1 (stereo unspecified)
inactive: growth inhibition [1] -18.1% | growth inhibition [2] -9.23% | viability increase [3] -4.56% | viability [4] 80.4% | viability [5] 67% | inhibition [6] -0.025% | RAM network inhibition [7] 1.48%
